Measured values from ChEMBL document CHEMBL1143781, “Synthesis, in vitro antibacterial and antifungal evaluations of 2-amino-4-(1-naphthyl)-6-arylpyrimidines” (2007).
Values after ≈ are worked out from the molar mass of the structure shown.

Experiments:
Assay type in all cases: functional
Microsporum = assay: Antifungal activity against Microsporum gypseum after 7 days; conditions: 168 h
Summary of the method: (§1)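 Fungal strains were taken from Sabouraud medium into nutrient broth and grown 3–5 days at 25 °C. They were vortexed 4–5 min with sterile beads, and the suspensions were adjusted to absorbance 0.5 at 500 nm. Eight serial dilutions were made in microplates, and all wells except the positive control received standardized inoculum. MIC was the lowest concentration giving no visible growth.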

Escherichia coli = assay: Antibacterial activity against Escherichia coli after 24 hrs by micro-broth dilution technique
Summary of the method: (§2)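 Mueller-Hinton broth microdilution. Test compounds were serially diluted two-fold in DMSO. The inoculum was grown in broth overnight at 37 °C, then diluted to a final 10⁵ cfu/ml in the tray. Trays were covered and incubated at 37 °C for about 24 h. MIC was the lowest concentration inhibiting visible growth.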

Staphylococcus aureus = assay: Antibacterial activity against Staphylococcus aureus after 24 hrs by micro-broth dilution technique; summary of the method: as §2
Trichophyton tonsurans = assay: Antifungal activity against Trichophyton tonsurans after 7 days; conditions: 168 h; summary of the method: as §1
Klebsiella pneumoniae = assay: Antibacterial activity against Klebsiella pneumoniae after 24 hrs by micro-broth dilution technique; summary of the method: as §2
Pseudomonas aeruginosa = assay: Antibacterial activity against Pseudomonas aeruginosa after 24 hrs by micro-broth dilution technique; summary of the method: as §2

SMILES	MIC (Microsporum)	MIC (Escherichia coli)	MIC (Staphylococcus aureus)	MIC (Trichophyton tonsurans)	MIC (Klebsiella pneumoniae)	MIC (Pseudomonas aeruginosa)
Nc1nc(-c2ccc(Cl)cc2)cc(-c2cccc3ccccc23)n1	5.55 µg/mL (≈ 16.7 µM)	13.5 µg/mL (≈ 40.7 µM)	12.3 µg/mL (≈ 37.1 µM)	2.8 µg/mL (≈ 8.44 µM)	19.8 µg/mL (≈ 59.7 µM)	21.9 µg/mL (≈ 66 µM)
Clc1ccc(COC(Cn2ccnc2)c2ccc(Cl)cc2Cl)c(Cl)c1 (stereo not given) [MICONAZOLE]	0.2 µg/mL (≈ 0.481 µM)	–	–	0.2 µg/mL (≈ 0.481 µM)	–	–
COc1ccccc1-c1cc(-c2cccc3ccccc23)nc(N)n1	25 µg/mL (≈ 76.4 µM)	36 µg/mL (≈ 110 µM)	> 60 µg/mL	25 µg/mL (≈ 76.4 µM)	8.22 µg/mL (≈ 25.1 µM)	9.18 µg/mL (≈ 28 µM)
Nc1nc(-c2ccc([N+](=O)[O-])cc2)cc(-c2cccc3ccccc23)n1	25 µg/mL (≈ 73 µM)	16.6 µg/mL (≈ 48.6 µM)	25.6 µg/mL (≈ 74.9 µM)	25 µg/mL (≈ 73 µM)	15.3 µg/mL (≈ 44.8 µM)	11.9 µg/mL (≈ 34.8 µM)
CC1(C)S[C@@H]2[C@H](NC(=O)[C@H](N)c3ccccc3)C(=O)N2[C@H]1C(=O)O [AMPICILLIN]	–	1.65 µg/mL (≈ 4.72 µM)	1 µg/mL (≈ 2.86 µM)	–	1.8 µg/mL (≈ 5.15 µM)	1.8 µg/mL (≈ 5.15 µM)

Results, then the compound that gave them:

MIC (Microsporum)	MIC (Escherichia coli)	MIC (Staphylococcus aureus)	MIC (Trichophyton tonsurans)	MIC (Klebsiella pneumoniae)	MIC (Pseudomonas aeruginosa)	SMILES
25 µg/mL (≈ 75.3 µM)	> 60 µg/mL	40 µg/mL (≈ 121 µM)	25 µg/mL (≈ 75.3 µM)	5.38 µg/mL (≈ 16.2 µM)	6.4 µg/mL (≈ 19.3 µM)	Nc1nc(-c2ccccc2Cl)cc(-c2cccc3ccccc23)n1
25 µg/mL (≈ 73 µM)	19.5 µg/mL (≈ 57 µM)	29.1 µg/mL (≈ 85 µM)	25 µg/mL (≈ 73 µM)	14.3 µg/mL (≈ 41.7 µM)	18.2 µg/mL (≈ 53.2 µM)	Nc1nc(-c2cccc([N+](=O)[O-])c2)cc(-c2cccc3ccccc23)n1
25 µg/mL (≈ 84.1 µM)	42 µg/mL (≈ 141 µM)	> 60 µg/mL	25 µg/mL (≈ 84.1 µM)	5.5 µg/mL (≈ 18.5 µM)	6.59 µg/mL (≈ 22.2 µM)	Nc1nc(-c2ccccc2)cc(-c2cccc3ccccc23)n1
5.9 µg/mL (≈ 18.7 µM)	8.1 µg/mL (≈ 25.7 µM)	7.3 µg/mL (≈ 23.1 µM)	2.2 µg/mL (≈ 6.98 µM)	2.55 µg/mL (≈ 8.09 µM)	5.45 µg/mL (≈ 17.3 µM)	Nc1nc(-c2ccc(F)cc2)cc(-c2cccc3ccccc23)n1
25 µg/mL (≈ 76.4 µM)	> 60 µg/mL	> 60 µg/mL	25 µg/mL (≈ 76.4 µM)	9.31 µg/mL (≈ 28.4 µM)	10.2 µg/mL (≈ 31.2 µM)	COc1ccc(-c2cc(-c3cccc4ccccc34)nc(N)n2)cc1
25 µg/mL (≈ 75.3 µM)	41 µg/mL (≈ 124 µM)	39 µg/mL (≈ 118 µM)	25 µg/mL (≈ 75.3 µM)	6.38 µg/mL (≈ 19.2 µM)	7.42 µg/mL (≈ 22.4 µM)	Nc1nc(-c2cccc(Cl)c2)cc(-c2cccc3ccccc23)n1
